According to ChEMBL document CHEMBL1143800, “Design and synthesis of new pyranoxanthenones bearing a nitro group or an aminosubstituted side chain on the pyran ring. Evaluation of their growth inhibitory activity in breast cancer cells” (Eur J Med Chem, 2007):

Assays:
MDA-MB-231 [1] = assay: Antiproliferative activity against human MDA-MB-231 cells at 10 uM after 72 hrs; format: functional
How it was run: (§1)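 MDA-MB-231 cells grown in serum-containing EMEM (10% FBS) were plated at 1 × 10⁴ cells/well. 24 h later they were exposed to a single compound level in fresh serum medium, using DMSO/ethanol stocks diluted into the medium. At 72 h, WST-1 was added for 3 h and formazan read at 450 nm (ref 650). Values are % growth inhibition versus controls, averaged ± SD over three experiments, each in triplicate.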

MDA-MB-231 [2] = assay: Antiproliferative activity against human MDA-MB-231 cells at 3 uM after 72 hrs; format: functional; how it was run: as §1
MDA-MB-231 [3] = assay: Antiproliferative activity against human MDA-MB-231 cells after 72 hrs; format: functional, cell-based; settings: MDA-MB-231, 72 h
How it was run: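 MDA-MB-231 (ER-negative) monolayers in EMEM with 10% FBS, L-glutamine, pyruvate, NEAA, insulin at 37 °C, 5% CO2. Seeded 1 × 10⁴ cells/well with serum and dosed 24 h later with compound at 1–100 (DMSO and/or ethanol stocks diluted into medium). After 72 h, 3 h WST-1 read at 450 nm (ref 650). IC50 = concentration halving OD versus untreated controls. Mean ± SD, three independent experiments.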

MDA-MB-231 [4] = assay: Antiproliferative activity against human MDA-MB-231 cells at 1 uM after 72 hrs; format: functional; how it was run: as §1
MDA-MB-231 [5] = assay: Antiproliferative activity against human MDA-MB-231 cells at 30 uM after 72 hrs; format: functional; how it was run: as §1
MDA-MB-231 [6] = assay: Antiproliferative activity against human MDA-MB-231 cells at 100 uM after 72 hrs; format: functional; how it was run: as §1

| SMILES | Activity (MDA-MB-231 [1]) [%] | Activity (MDA-MB-231 [2]) [%] | IC50 (MDA-MB-231 [3]) [µM] | Activity (MDA-MB-231 [4]) [%] | Activity (MDA-MB-231 [5]) [%] | Activity (MDA-MB-231 [6]) [%] |
| --- | --- | --- | --- | --- | --- | --- |
| CN(C)CCNc1cc2c(c3oc4ccccc4c(=O)c13)CC(N)C(C)(C)O2 (configuration not stated) | 20 | 20 | 38 | 20 |  |  |
| COc1cc2c(c3oc4ccccc4c(=O)c13)CC(NCCN(C)C)C(C)(C)O2 (configuration not stated) | 15 | 12 | 57 | 12 | 15 | 74 |
| CCN(CC)CCNC1Cc2c(cc(OC)c3c(=O)c4ccccc4oc23)OC1(C)C (configuration not stated) | 15 | 12 | 44 | 12 | 15 | 74 |
| CCN(CC)CCNc1cc2c(c3oc4ccccc4c(=O)c13)C=C([N+](=O)[O-])C(C)(C)O2 |  |  | > 100 |  |  |  |
| CN(C)CCNc1cc2c(c3oc4ccccc4c(=O)c13)CC([N+](=O)[O-])C(C)(C)O2 (configuration not stated) | 20 | 20 | > 100 | 20 |  |  |
| CCN(CC)CCNc1cc2c(c3oc4ccccc4c(=O)c13)CC(N)C(C)(C)O2 (configuration not stated) |  |  | 62 |  |  | 75 |
| CN(C)CCNc1cc2c(c3oc4ccccc4c(=O)c13)CC(NC(=O)CN(C)C)C(C)(C)O2 (configuration not stated) | 20 | 20 | 50 | 20 |  |  |
| CN(C)CCNc1cc2c(c3oc4ccccc4c(=O)c13)CC(NCCN(C)C)C(C)(C)O2 (configuration not stated) | 20 | 20 | 46 | 20 |  |  |
| CCN(CC)CCNc1cc2c(c3oc4ccccc4c(=O)c13)CC(NCCN(CC)CC)C(C)(C)O2 (configuration not stated) |  |  | 73 |  |  | 75 |
| COc1cc2c(c3oc4ccccc4c(=O)c13)CC(N)C(C)(C)O2 (configuration not stated) | 15 | 12 | 53 | 12 | 15 | 74 |
| CCN(CC)CC(=O)NC1Cc2c(cc(OC)c3c(=O)c4ccccc4oc23)OC1(C)C (configuration not stated) | 15 | 12 | 52 | 12 | 15 | 74 |
| CCN(CC)CCNc1cc2c(c3oc4ccccc4c(=O)c13)CC([N+](=O)[O-])C(C)(C)O2 (configuration not stated) |  |  | > 100 |  | 20 | 20 |
| CN(C)CCNc1cc2c(c3oc4ccccc4c(=O)c13)C=C([N+](=O)[O-])C(C)(C)O2 |  |  | 21 |  |  |  |
| COc1cc2c(c3oc4ccccc4c(=O)c13)CC(NC(=O)CN(C)C)C(C)(C)O2 (configuration not stated) | 15 | 12 | 51 | 12 | 15 | 74 |
| CCN(CC)CCNc1cc2c(c3oc4ccccc4c(=O)c13)CC(NC(=O)CN(CC)CC)C(C)(C)O2 (configuration not stated) |  |  | 68 |  |  | 75 |
